Data published in ChEMBL document CHEMBL4602706, “Natural Product Evodiamine with Borate Trigger Unit: Discovery of Potent Antitumor Agents against Colon Cancer” (ACS Med Chem Lett, 2020).
Calls of active or inactive are those of the source. No cut-off for these calls is given here.

Legend:
A549 = assay: Antiproliferative activity against human A549 cells incubated for 72 hrs by CCK8 assay; type: functional, cell-based; conditions: Homo sapiens, A549, 72 h; read-out: IC50
Procedure, shortened: (§1)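 HCT116, MCF-7 and A549 human cancer cell lines; antiproliferative activity read out by CCK8 assay. Evodiamine derivatives and camptothecin served as positive controls.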

MCF7 = assay: Antiproliferative activity against human MCF7 cells incubated for 72 hrs by CCK8 assay; type: functional, cell-based; conditions: Homo sapiens, MCF7, 72 h; read-out: IC50; procedure, shortened: as §1
HCT-116 = assay: Antiproliferative activity against human HCT116 cells incubated for 72 hrs by CCK8 assay; type: functional, cell-based; conditions: Homo sapiens, HCT-116, 72 h; read-out: IC50; procedure, shortened: as §1
[1] = molecular target: T1, DNA topoisomerase 1 (Homo sapiens) (UniProt P11387); assay: Inhibition of Top1 (unknown origin) at 125 uM using supercoiled pBR322 plasmid DNA as substrate incubated for 15 mins by PI staining based agarose gel electrophoresis analysis
T1 sequence (whole entry): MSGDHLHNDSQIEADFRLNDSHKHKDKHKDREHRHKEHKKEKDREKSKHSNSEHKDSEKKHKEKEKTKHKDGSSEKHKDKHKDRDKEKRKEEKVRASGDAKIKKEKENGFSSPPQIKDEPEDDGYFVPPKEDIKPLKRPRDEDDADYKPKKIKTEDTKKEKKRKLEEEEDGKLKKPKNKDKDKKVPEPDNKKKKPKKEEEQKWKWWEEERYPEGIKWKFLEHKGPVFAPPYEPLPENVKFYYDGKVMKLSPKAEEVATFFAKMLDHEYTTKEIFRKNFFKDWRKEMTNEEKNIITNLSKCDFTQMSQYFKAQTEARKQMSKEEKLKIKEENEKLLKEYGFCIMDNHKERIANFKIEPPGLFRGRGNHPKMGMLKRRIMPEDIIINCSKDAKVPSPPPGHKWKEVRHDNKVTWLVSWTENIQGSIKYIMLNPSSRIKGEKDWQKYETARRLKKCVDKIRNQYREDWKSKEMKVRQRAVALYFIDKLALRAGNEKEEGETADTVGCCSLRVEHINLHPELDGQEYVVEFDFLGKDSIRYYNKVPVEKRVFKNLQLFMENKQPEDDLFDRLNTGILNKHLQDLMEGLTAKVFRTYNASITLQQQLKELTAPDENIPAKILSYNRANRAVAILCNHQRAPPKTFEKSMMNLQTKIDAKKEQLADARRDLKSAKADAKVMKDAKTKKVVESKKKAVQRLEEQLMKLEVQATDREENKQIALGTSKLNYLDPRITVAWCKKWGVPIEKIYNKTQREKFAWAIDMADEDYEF
Procedure, shortened: (§2)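 Top1 inhibition tested at 500, 250 and 125 μM, and over 27.9 to 250 μM for selected compounds.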

[2] = molecular target: T1, DNA topoisomerase 1 (Homo sapiens); assay: Inhibition of Top1 (unknown origin) at 500 uM using supercoiled pBR322 plasmid DNA as substrate incubated for 15 mins by PI staining based agarose gel electrophoresis analysis; procedure, shortened: as §2
[3] = molecular target: T2, DNA topoisomerase II (Homo sapiens) (UniProt P11388+Q02880); assay: Inhibition of Top2 (unknown origin) using supercoiled pBR322 plasmid as substrate incubated for 30 mins by PI staining based agarose gel electrophoresis analysis; type: protein assay
[4] = molecular target: T2, DNA topoisomerase II (Homo sapiens); assay: Inhibition of Top2 (unknown origin) at 50 uM using supercoiled pBR322 plasmid DNA as substrate incubated for 30 mins by PI staining based agarose gel electrophoresis analysis; type: protein assay
[5] = Drug metabolism in human HCT116 cells assessed as 3-Fluoro-10-hydroxy-14-methyl-8,13,13b,14-tetrahydro-7H-indolo[2',3':3,4]pyrido[2,1-b]quinazolin-5-one release by measuring retention time incubated for 8 hrs by UPLC-QTOF/MS analysis; type: ADME, cell-based; conditions: hct-116, 8 h
Procedure, shortened: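 Compounds incubated with HCT116 cells; culture media analysed by HPLC after 8, 48 and 72 h. Relative release rate taken from relative peak areas; parent and product identified by retention time.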

[6] = Metabolic stability in mouse liver microsomes assessed as half life at 1 uM preincubated with compound followed by NADPH addition measured upto 45 mins by LC-MS/MS analysis; type: ADME, Microsome
Procedure, shortened: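 In vitro stability in liver microsomes; terminal half-life determined.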

Row | Structure (SMILES) | IC50 (A549) [nM] | IC50 (MCF7) [nM] | IC50 (HCT-116) [nM] | inhibition [1] | inhibition [2] | inhibition [3] | inhibition [4] | Retention_time [5] [min] | half-life at 1 µM [6] [min]
1 | CN1c2ccccc2C(=O)N2CCc3c([nH]c4ccc(B5OC(C)(C)C(C)(C)O5)cc34)C21 (centres undefined) | 170 | 390 | 220 |  |  |  |  |  | 
2 | CN1c2ccc(F)cc2C(=O)N2CCc3c([nH]c4ccc(OCc5ccc(B(O)O)cc5)cc34)C21 (centres undefined) | 73 | 59 | 83 | Active | Active | Active |  |  | 
3 | CN1c2ccccc2C(=O)N2CCc3c(n(C(=O)OC(C)(C)C)c4ccc(OCc5ccc(B(O)O)cc5)cc34)C21 (centres undefined) | 7200 | 1580 | 520 |  |  |  |  |  | 
4 | CN1c2ccccc2C(=O)N2CCc3c([nH]c4ccc(OC(=O)OCc5ccc(B6OC(C)(C)C(C)(C)O6)cc5)cc34)C21 (centres undefined) | 100 | 86 | 65 | Active | Active |  | Active |  | 
5 | CN1c2ccccc2C(=O)N2CCc3c([nH]c4ccc(OCc5ccc(B(O)O)cc5)cc34)C21 (centres undefined) | 74 | 110 | 120 | Active | Active |  | Active |  | 
6 | CN1c2ccc(F)cc2C(=O)N2CCc3c([nH]c4ccc(OCc5ccc(B6OC(C)(C)C(C)(C)O6)cc5)cc34)C21 (centres undefined) | 120 | 97 | 150 |  |  |  |  |  | 
7 | CN1c2ccccc2C(=O)N2CCc3c([nH]c4ccc(B(O)O)cc34)C21 (centres undefined) | 100 | 160 | 69 |  | Active |  |  |  | 
8 | CN1c2ccc(F)cc2C(=O)N2CCc3c([nH]c4ccc(B(O)O)cc34)C21 (centres undefined) | 40 | 94 | 63 |  | Active |  |  |  | 
9 | CN1c2ccc(F)cc2C(=O)N2CCc3c([nH]c4ccc(O)cc34)C21 (centres undefined) | 29 | 31 | 27 |  | Active |  |  | 7.3 | 3.69
10 | CN1c2ccccc2C(=O)N2CCc3c(n(C(=O)OC(C)(C)C)c4ccc(OCc5ccc(B6OC(C)(C)C(C)(C)O6)cc5)cc34)C21 (centres undefined) | 3440 | 4130 | 4180 |  |  |  |  |  | 
